According to ChEMBL document CHEMBL3271988, “Nitrogen analogues of 1,4-benzoquinones. Activities against the ascitic sarcoma 180 of mice” (J Med Chem, 1978):
The source made the active and inactive calls. No cut-off for these calls is given here.

Tests used:
Sarcoma-180 [1] = assay: Antitumor activity against mouse Sarcoma 180 cells allografted in Swiss mouse assessed as survival time at 6 mg/kg, ip three doses were given at 24 hrs interval starting 24 hrs after allograft injection relative to control; assay type: functional; conditions: route intraperitoneal
In short: (§1)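 Swiss mice inoculated ip with 10^6 ascitic sarcoma 180 cells. Compound given ip daily ×3 at 24-h intervals, starting 24 h after inoculation. Controls received isotonic saline on the same schedule; 6 mice per group. Mice alive at 60 days counted as 60 days in mean survival (±SD).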

Sarcoma-180 [2] = assay: Antitumor activity against mouse Sarcoma 180 cells allografted in Swiss mouse at 6 mg/kg, ip three doses were given at 24 hrs interval starting 24 hrs after allograft injection relative to control; assay type: functional; conditions: route intraperitoneal
In short: (§2)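 Swiss mice received 10^6 ascitic sarcoma 180 cells ip, then three ip doses 24 h apart starting at 24 h. Controls got isotonic salt solution on the same schedule. T/C% is mean survival time of treated over controls (6 mice per group).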

Sarcoma-180 [3] = assay: Antitumor activity against mouse Sarcoma 180 cells allografted in Swiss mouse assessed as weight gain at 6 mg/kg, ip three doses were given at 24 hrs interval starting 24 hrs after allograft injection measured after 3 days relative to control; assay type: functional; conditions: route intraperitoneal
In short: (§3)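 Ascitic sarcoma 180 model in Swiss mice: 10^6 cells ip, then three ip doses at 24-h intervals beginning 24 h later. Mice were weighed 1 day after cell injection and again 3 days later (24 h after the third dose). Percent weight gain of treated mice was compared with saline-treated controls on the same schedule.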

[4] = Half life of the compound in water at pH 7 at 25 degC by spectrophotometry; assay type: physicochemical
In short: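 Compound dissolved in absolute ethanol, then diluted into 0.01 M Tris buffer brought to pH 7 with HCl, 25 °C. Absorbance at λmax followed over hours or days; log absorbance vs time fitted by least squares, rate constant and half-time taken from the slope.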

[5] = Acute toxicity in single ip dosed Swiss mouse assessed as death up to 5 days; assay type: organism-based; conditions: in vivo
In short: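 Male Swiss mice given one ip dose. LD50 taken as the single dose killing 50% of animals within 5 days.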

Sarcoma-180 [6] = assay: Antitumor activity against mouse Sarcoma 180 cells allografted in Swiss mouse assessed as survival at 6 mg/kg, ip three doses were given at 24 hrs interval starting 24 hrs after allograft injection measured after 5 days; assay type: functional, organism-based; parameters: dose 6 mg/kg
In short: (§4)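 Swiss mice were injected ip with 10^6 ascitic sarcoma 180 cells. Three daily ip doses followed, the first 24 h after cell injection. The read-out was the number of mice surviving at 5 days, out of 6 treated.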

Sarcoma-180 [7] = assay: Antitumor activity against mouse Sarcoma 180 cells allografted in Swiss mouse assessed as cure at 6 mg/kg, ip three doses were given at 24 hrs interval starting 24 hrs after allograft injection measured after 60 days; assay type: functional, organism-based; parameters: dose 6 mg/kg
In short: (§5)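 Swiss mice given 10^6 ascitic sarcoma 180 cells ip. Starting 24 h later, three ip doses were given 24 h apart. Controls got isotonic salt solution on the same schedule. A cure was a mouse alive with no evidence of cancer cells 60 days after cell injection, reported per 6 mice.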

[8] = Redox potential of the compound in alcohol-water solution; conditions: buffer
Sarcoma-180 [9] = assay: Antitumor activity against mouse Sarcoma 180 cells allografted in Swiss mouse assessed as survival time at 20 mg/kg, ip three doses were given at 24 hrs interval starting 24 hrs after allograft injection relative to control; assay type: functional; conditions: route intraperitoneal; in short: as §1
Sarcoma-180 [10] = assay: Antitumor activity against mouse Sarcoma 180 cells allografted in Swiss mouse at 20 mg/kg, ip three doses were given at 24 hrs interval starting 24 hrs after allograft injection relative to control; assay type: functional; conditions: route intraperitoneal; in short: as §2
Sarcoma-180 [11] = assay: Antitumor activity against mouse Sarcoma 180 cells allografted in Swiss mouse assessed as weight gain at 20 mg/kg, ip three doses were given at 24 hrs interval starting 24 hrs after allograft injection measured after 3 days relative to control; assay type: functional; conditions: route intraperitoneal; in short: as §3
Sarcoma-180 [12] = assay: Antitumor activity against mouse Sarcoma 180 cells allografted in Swiss mouse assessed as survival at 20 mg/kg, ip three doses were given at 24 hrs interval starting 24 hrs after allograft injection measured after 5 days; assay type: functional, organism-based; parameters: dose 20 mg/kg; in short: as §4
Sarcoma-180 [13] = assay: Antitumor activity against mouse Sarcoma 180 cells allografted in Swiss mouse assessed as cure at 20 mg/kg, ip three doses were given at 24 hrs interval starting 24 hrs after allograft injection measured after 60 days; assay type: functional, organism-based; parameters: dose 20 mg/kg; in short: as §5
Sarcoma-180 [14] = assay: Antitumor activity against mouse Sarcoma 180 cells allografted in Swiss mouse assessed as survival time at 10 mg/kg, ip three doses were given at 24 hrs interval starting 24 hrs after allograft injection relative to control; assay type: functional; conditions: route intraperitoneal; in short: as §1
Sarcoma-180 [15] = assay: Antitumor activity against mouse Sarcoma 180 cells allografted in Swiss mouse at 10 mg/kg, ip three doses were given at 24 hrs interval starting 24 hrs after allograft injection relative to control; assay type: functional; conditions: route intraperitoneal; in short: as §2
Sarcoma-180 [16] = assay: Antitumor activity against mouse Sarcoma 180 cells allografted in Swiss mouse assessed as weight gain at 10 mg/kg, ip three doses were given at 24 hrs interval starting 24 hrs after allograft injection measured after 3 days relative to control; assay type: functional; conditions: route intraperitoneal; in short: as §3
Sarcoma-180 [17] = assay: Antitumor activity against mouse Sarcoma 180 cells allografted in Swiss mouse assessed as survival at 10 mg/kg, ip three doses were given at 24 hrs interval starting 24 hrs after allograft injection measured after 5 days; assay type: functional, organism-based; parameters: dose 10 mg/kg; in short: as §4
Sarcoma-180 [18] = assay: Antitumor activity against mouse Sarcoma 180 cells allografted in Swiss mouse assessed as cure at 10 mg/kg, ip three doses were given at 24 hrs interval starting 24 hrs after allograft injection measured after 60 days; assay type: functional, organism-based; parameters: dose 10 mg/kg; in short: as §5
Sarcoma-180 [19] = assay: Antitumor activity against mouse Sarcoma 180 cells allografted in Swiss mouse assessed as survival time at 3 mg/kg, ip three doses were given at 24 hrs interval starting 24 hrs after allograft injection relative to control; assay type: functional; conditions: route intraperitoneal; in short: as §1
Sarcoma-180 [20] = assay: Antitumor activity against mouse Sarcoma 180 cells allografted in Swiss mouse at 3 mg/kg, ip three doses were given at 24 hrs interval starting 24 hrs after allograft injection relative to control; assay type: functional; conditions: route intraperitoneal; in short: as §2
Sarcoma-180 [21] = assay: Antitumor activity against mouse Sarcoma 180 cells allografted in Swiss mouse assessed as survival at 3 mg/kg, ip three doses were given at 24 hrs interval starting 24 hrs after allograft injection measured after 5 days; assay type: functional, organism-based; parameters: dose 3 mg/kg; in short: as §4
Sarcoma-180 [22] = assay: Antitumor activity against mouse Sarcoma 180 cells allografted in Swiss mouse assessed as weight gain at 3 mg/kg, ip three doses were given at 24 hrs interval starting 24 hrs after allograft injection measured after 3 days relative to control; assay type: functional; conditions: route intraperitoneal; in short: as §3
Sarcoma-180 [23] = assay: Antitumor activity against mouse Sarcoma 180 cells allografted in Swiss mouse assessed as survival time at 60 mg/kg, ip three doses were given at 24 hrs interval starting 24 hrs after allograft injection relative to control; assay type: functional; conditions: route intraperitoneal; in short: as §1
Sarcoma-180 [24] = assay: Antitumor activity against mouse Sarcoma 180 cells allografted in Swiss mouse at 60 mg/kg, ip three doses were given at 24 hrs interval starting 24 hrs after allograft injection relative to control; assay type: functional; conditions: route intraperitoneal; in short: as §2
Sarcoma-180 [25] = assay: Antitumor activity against mouse Sarcoma 180 cells allografted in Swiss mouse assessed as survival at 60 mg/kg, ip three doses were given at 24 hrs interval starting 24 hrs after allograft injection measured after 5 days; assay type: functional, organism-based; parameters: dose 60 mg/kg; in short: as §4
Sarcoma-180 [26] = assay: Antitumor activity against mouse Sarcoma 180 cells allografted in Swiss mouse assessed as weight gain at 60 mg/kg, ip three doses were given at 24 hrs interval starting 24 hrs after allograft injection measured after 3 days relative to control; assay type: functional; conditions: route intraperitoneal; in short: as §3
Sarcoma-180 [27] = assay: Antitumor activity against mouse Sarcoma 180 cells allografted in Swiss mouse assessed as cure at 60 mg/kg, ip three doses were given at 24 hrs interval starting 24 hrs after allograft injection measured after 60 days; assay type: functional, organism-based; parameters: dose 60 mg/kg; in short: as §5

Structure (SMILES) | half-life [4] | LD50 at 120 h [5] | Redox potential [8] | Survival (Sarcoma-180 [9]) | T/C (Sarcoma-180 [10]) | Activity (Sarcoma-180 [11]) | Activity (Sarcoma-180 [12]) | Activity (Sarcoma-180 [13]) | other results
CC1=C/C(=N\c2ccc(N(C)C)cc2)C=CC1=O | 83.8 days | 27 mg/kg | 0.604 V |  |  |  |  |  | Survival (Sarcoma-180 [1]): 18 days; T/C (Sarcoma-180 [2]): 127%; Activity (Sarcoma-180 [3]): -0.6%; Activity (Sarcoma-180 [6]): Active; Activity (Sarcoma-180 [7]): inactive
CC(=O)Oc1ccc(N=C2C=CC(=O)C=C2)cc1 |  | 90 mg/kg | 0.633 V | 19.2 days | 130% | -1.5% | Active | inactive | 
CN(C)c1ccc(/N=C2/C=CC(=O)C(Cl)=C2)cc1 | 19.9 days | 100 mg/kg | 0.658 V | 33.3 days | 256% | 9% | Active | inactive | 
O=C1C(Cl)=CC(=NCl)C=C1Cl | 1.67 days | 20 mg/kg | 0.659 V |  |  |  |  |  | Survival (Sarcoma-180 [14]): 25.3 days; T/C (Sarcoma-180 [15]): 220%; Activity (Sarcoma-180 [16]): -14.2%; Activity (Sarcoma-180 [17]): Active; Activity (Sarcoma-180 [18]): inactive
CC(=O)NC1=C/C(=N\c2ccc(N(C)C)cc2)C=CC1=O |  | 70 mg/kg | 0.58 V |  |  |  |  |  | Survival (Sarcoma-180 [19]): 26.8 days; T/C (Sarcoma-180 [20]): 194%; Activity (Sarcoma-180 [21]): Active; Activity (Sarcoma-180 [22]): 4.3%
COC1=C/C(=N\O)C=CC1=O | 12.4 days | 120 mg/kg | 0.521 V |  |  |  |  |  | Survival (Sarcoma-180 [23]): 18.5 days; T/C (Sarcoma-180 [24]): 173%; Activity (Sarcoma-180 [25]): Active; Activity (Sarcoma-180 [26]): 1.9%; Activity (Sarcoma-180 [27]): inactive
